# The list is not random: actives were taken first. Their share in the collection is about 2.6%.
# SR-BI DiI inh: inhibitors of SR-BI mediated HDL lipid uptake, primary screen, ldlA[mSR-BI] cells, fluorescence, single point; 0.96% of 320,000 active; inhibition, % at 12.5 µM; Scavenger receptor class B member 1 (Mus musculus), Q61009; ldlA[mSR-BI] CHO cells, DiI-HDL uptake fluorescence, 3 h;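 active = mean replicate inhibition of at least 70% and a set share of replicates each scoring 70 or more; inconclusive = meets just one of the two criteria; inactive = fails both criteria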;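 also: 0% = median of neutral control wells and 100% = median of positive control wells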
# Target sequence (Q61009 whole entry, looked up): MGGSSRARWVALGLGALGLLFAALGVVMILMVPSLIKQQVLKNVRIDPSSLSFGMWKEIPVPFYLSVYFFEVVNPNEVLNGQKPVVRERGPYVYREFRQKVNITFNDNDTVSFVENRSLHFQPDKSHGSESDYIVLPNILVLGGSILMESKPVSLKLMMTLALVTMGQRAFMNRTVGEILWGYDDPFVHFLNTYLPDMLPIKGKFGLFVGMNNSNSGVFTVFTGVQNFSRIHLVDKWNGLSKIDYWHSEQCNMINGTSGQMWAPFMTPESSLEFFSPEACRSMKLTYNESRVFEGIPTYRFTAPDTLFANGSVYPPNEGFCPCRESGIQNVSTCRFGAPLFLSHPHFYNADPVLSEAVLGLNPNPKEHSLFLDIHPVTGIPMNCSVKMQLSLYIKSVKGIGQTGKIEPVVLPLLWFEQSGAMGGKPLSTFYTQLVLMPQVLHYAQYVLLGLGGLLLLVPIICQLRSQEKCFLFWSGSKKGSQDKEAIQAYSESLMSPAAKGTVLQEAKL
# XiGFP reactiv: activators of inactive X chromosome reactivation, primary screen, imaging, XiGFP fibroblasts, GFP high-content imaging, set 2. XiGFP mouse fibroblasts, % GFP-positive cells imaging, 3 d; cells co-treated with 5-aza-dC sensitizer; scaled so ellipticine positive control = 100%. activation, % at 7.58 µM. 0.055% of 360,000 active. AID 743238, 2013;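 active = mean normalized replicate activation at least 10% and every replicate at or above 10%; inconclusive = only one of the two criteria met; inactive = mean below 10% and not all replicates reach 10%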;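 also: 0% = median of on-plate neutral control wells and 100% = ellipticine 6 µM median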
#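 Material: XiGFP fibroblasts, SV40-immortalized. Buffer or medium: DMEM plus 5-aza-dC sensitizer. Compound: single concentration per compound, delivered by pin transfer. Times: 3 days compound exposure. Controls: ellipticine 6 µM.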
# dFosB activator: activators of delta FosB homodimer, primary screen, biochemical, fluorescence polarization, TAMRA-CDK5 oligo, single point; 0.99% of 340,000 active; Protein FosB (Mus musculus), P13346; purified delta FosB; percent of positive-control signal above neutral wells; activation, % at 25 µM; AID 493131, 2011;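 active = mean activation above about 17%, with every replicate also reaching it, limit read from the data, passing the limit was not always enough; inconclusive = only one of the two conditions met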
# PvdQ inh: P. aeruginosa PvdQ acylase inhibitors, primary screen, biochemical, fluorescence, plate reader and imaging, single point | purified PvdQ acylase | inhibition, % at 10 µM | 0.063% of 340,000 active | PvdQ acylase [Pseudomonas aeruginosa LESB58]; in the data active = inhibition above about 30%, passing the limit was not always enough; inconclusive = no clear call, values can overlap the other calls;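 also: 0% = vehicle neutral wells and 100% = reference inhibitor wells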
# rRNA inh HTS: reduced GFP signal of wild-type E. coli, primary screen, bacterial rRNA inhibitor project, GFP/RFP fluorescence, OD600, single point; GFP signal change (wild-type ribosome), % (no concentration beside the values); AID 720706, 2013; E. coli WT GFP vs humanized-ribosome RFP mutants, 24 h; hits give low values; DMSO median 0, no signal -100; 1.6% of 350,000 active;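 active = significant combined selectivity score with lowered wild-type GFP, culture density cut under 30%, mutant RFP and density less affected; inactive = any of these conditions unmet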
# SR-BI uptake up: activators of SR-BI mediated DiI-HDL uptake, primary screen, ldlA[mSR-BI] CHO cells, DiI fluorescence; AID 504775, 2011; 0.096% of 320,000 active; activation, % at 12.5 µM; 3 h; 100 = double the neutral-control signal;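 active = mean replicate activation of at least 60% and every replicate at or above 60%; inconclusive = mean or all-replicate condition met, but not both; inactive = mean below 60% and not all replicates reaching 60%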;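 also: 0% = median plate neutral-control signal and 100% = twice that signal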
#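 System: LDL receptor-deficient CHO ldlA cells overexpressing murine SR-BI | Timing: 3 h uptake period with compound, 37 °C | Medium: HEPES-buffered (25 mM, pH 7.4) F12 plus 0.5% BSA | Dosing: Single-point compound dose | Signal: Bottom-read fluorescence, 550/595 nm | Read-out: Retained DiI signal reflecting DiI-HDL uptake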
# Numbers without * were called inactive; u = inconclusive; x = no result shown.
SMILES,SR-BI DiI inh,XiGFP reactiv,dFosB activator,PvdQ inh,rRNA inh HTS,SR-BI uptake up
Cc1ccc(NC(=O)Cn2cc(S(=O)(=O)c3ccc(F)cc3)c(=O)c3cc(F)ccc32)cc1,12,1,-8,-4,7,-12
CCc1ccc(/C=C2/SC(N3CCOCC3)=NC2=O)cc1,-4,0,0,-13,-19*,4
O=C(CN1CCOCC1)NNC(=S)Nc1ccc(Cl)cc1,0,0,8,-14,-7,0
O=C(c1ccncc1)N1N=C(c2ccc(Cl)cc2)CC1c1ccccc1O (configuration not stated),82*,0,-13,-2,-32,-82
O=C(CNC(=O)c1ccccc1)N=Nc1c(O)[nH]c2ccc(Br)cc12,-17,0,46*,-9,6,17
CSc1nc(C)c(CCOCc2ccc(F)cc2)c(=O)[nH]1,-6,0,-2,-8,-22*,6
CCN(CC(=O)Nc1cccc(OC)c1)CC(=O)Nc1ccccc1C,-3,0,-5,-2,5,3
COc1ccc(/C=C2\Sc3ccc(C(=O)NCc4cccnc4)cc3N(C)C2=O)cc1OC,74*,0,-4,5,-25,-74
COc1ccccc1CNC(=O)c1ccc(OCc2c(C)noc2C)c(OC)c1,54,x,-5,-13,x,-54
O=C1c2ccsc2SCCN1Cc1ccc(F)cc1,2,0,7,-12,-4,-2
O=C(c1ccco1)c1cn[nH]c1-c1ccc(Cl)cc1O,2,x,-1,-26,x,-2
COc1ccc(C)c2sc(=NC(=O)c3ccccc3)n(C)c12,74*,7,3,-5,1,-74
COc1ccc(NCC(=O)N/N=C/c2cc([N+](=O)[O-])ccc2N2CCCC2)cc1,86*,0,-6,19,-15,-86
Cc1cccc(NC(=O)c2cccc(S(=O)(=O)N3CCCCC3)c2)c1,x,0,-9,7,1,x
O=C(Nc1cccc(Cl)c1)c1ccc(Cn2cc(Cl)cn2)cc1,-21,0,-5,-6,-26*,21
O=C(O)CCCC(=O)NCc1c(Cl)cccc1Sc1ccc(Cl)cc1,1,0,4,-18,x,-1
O=C(COc1ccccc1O)Nc1ccc(Cl)cc1,17,x,-2,-11,x,-17
Cc1ccc(NC(=O)CC2Oc3ccc(C)cc3NC2=O)c(C)c1 (configuration not stated),-19,0,-1,0,19,19
C#CCOCCOCCOCCNc1nc(N2CCN(C(=O)[C@H](CCCCN)n3cc([C@@H](N)C(C)CC)nn3)CC2)nc(N2CCN(C(=O)[C@H](Cc3cc4ccccc4[nH]3)n3cc([C@@H](N)CC(C)C)nn3)CC2)n1 (some centres not stated),10,x,34*,-22,x,-10
COC(=O)C1=C(C(=O)OC)SC(=C2C(=S)C(C)(C)N(C(=O)C(C)C)c3ccccc32)S1,59,x,-23,-8,x,-59
Cc1ccc2cc(CN(Cc3cccs3)Cc3nnnn3CC3CCCO3)c(=O)[nH]c2c1 (configuration not stated),6,x,-10,-18,-29*,-6
O=C(NC(=S)NNC(=O)c1ccccc1O)c1ccccc1,100*,0,0,0,-14,-100
COc1ccc(/C=N/n2c(=O)[nH]c3c([nH]c4ccc(Cl)cc43)c2=O)cc1CN1CCCCC1,-16,0,-2,-9,0,16
CN(C)Cc1c(O)ccc2c(=O)c(-c3ccccc3)c(C(F)(F)F)oc12,-9,0,-4,-8,-32*,9
COc1ccc(N2CCN(c3oc(COc4ccc(Cl)cc4Cl)nc3C#N)CC2)cc1,-1,x,3,7,-14,1
CN1CCCCN2[C@H](CO)[C@@H](c3ccc(-c4ccccc4)cc3)[C@H]2C1,x,0,x,x,0,x

# Assay outcomes from PubChem.
